Source: ChEMBL document CHEMBL2406971, “Optimization of Arylamides as Novel, Potent and Brain-penetrant Antiprion Lead Compounds” (ACS Med Chem Lett, 2013)

Tests used:
Liver = assay: Half life in mouse liver microsomes at 1 uM by LC/MS/MS analysis; assay type: ADME, Microsome
Plasma = assay: Cmax in CD-1 mouse plasma at 10 mg/kg, po after 6 hrs by LC/MS analysis; assay type: ADME, organism-based; parameters: dose 10 mg/kg, route oral; settings: in vivo
[1] = AUC (0 to 6 hrs) in CD-1 mouse plasma at 10 mg/kg, po by LC/MS analysis; assay type: ADME, organism-based; parameters: time < 6 hr, dose 10 mg/kg, route oral
Brain = assay: Cmax in CD-1 mouse brain at 10 mg/kg, po after 6 hrs by LC/MS analysis; assay type: ADME, organism-based; parameters: dose 10 mg/kg, route oral; settings: in vivo
[2] = AUC (0 to 6 hrs) in CD-1 mouse brain at 10 mg/kg, po by LC/MS analysis; assay type: ADME, organism-based; parameters: time < 6 hr, dose 10 mg/kg, route oral
[3] = Cytotoxicity against mouse ScN2a-cl3 cells after 5 days by calcein-AM assay; assay type: cell-based, N2a-cl3; settings: read-out: LD50
Outline: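 Run alongside every EC50 measurement. Toxicity toward ScN2a-cl3 cells scored with the fluorescent probe calcein-AM.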

[4] = Ratio of drug level in brain to plasma in CD-1 mouse at 10 mg/kg, po; assay type: ADME, organism-based; parameters: dose 10 mg/kg, route oral; settings: brain and plasma, read-out: BPR

SMILES | t1/2 (Liver) [min] | Cmax (Plasma) [nM] | AUC(0-t) at 6 h [1] [µM·h] | Cmax (Brain) [nM] | AUC(0-t) at 6 h [2] [µM·h] | CC50 at 120 h [3] [µM] | Kp [4]
CCN1CCN(c2ccc(NC(=O)c3ccc(-c4ccccn4)cc3)cc2)CC1 | 27 | 280 | 1.05 | 6230 | 24.2 | > 10 | –
CCN1CCN(c2ccc(NC(=O)c3ccc(-c4cccnc4)cc3)cc2)CC1 | 29.2 | 210 | 0.25 | 1440 | 3.32 | > 10 | –
CCN1CCN(c2ccc(NC(=O)c3ccc(-c4ccncc4)cc3)cc2)CC1 | – | – | – | – | – | > 10 | –
CC(C)N1CCN(c2ccc(NC(=O)c3ccc(-c4ccccn4)cc3)cc2)CC1 | – | 320 | 1.2 | 90 | 0.28 | > 10 | –
CC(C)N1CCN(c2ccc(NC(=O)c3ccc(-c4ccccn4)cc3)nc2)CC1 | – | 340 | 1.26 | 6000 | 22.3 | > 10 | –
CC(C)N1CCN(c2ccc(NC(=O)c3ccc(-c4ccccn4)cc3)cn2)CC1 | – | – | – | – | – | > 10 | –
CC(C)N1CCN(c2ccc(NC(=O)c3ccc(-c4ccccn4)cc3)c(F)c2)CC1 | – | 650 | 1.46 | 17300 | 39.8 | > 10 | –
CC(C)N1CCN(c2ccc(NC(=O)c3ccc(-c4ccccn4)cc3)cc2F)CC1 | – | 460 | 2.28 | 6750 | 28.7 | > 10 | –
CN1CCN(c2ccc(NC(=O)c3ccc(-c4ccccc4)cc3)cc2)CC1 | – | – | – | – | – | > 5 | –
CCN1CCN(c2ccc(NC(=O)c3ccc(-c4ccccc4)cc3)cc2)CC1 | – | 370 | 1.09 | 7950 | 25.4 | – | ≤ 10
CC(C)N1CCN(c2ccc(NC(=O)c3ccc(-c4ccccc4)cc3)cc2)CC1 | – | 270 | 0.97 | 2520 | 7.48 | > 10 | ≤ 10
